Assay outcomes (PubChem BioAssay)
Compounds with a hit are over-represented: about 2.5% of the library has one in this group of screens.
TCR-CD3 inh = human TCR-CD3 binding inhibition; TAMRA-labeled TCR probe fluorescence, biochemical; inhibition, % at 9.4 µM; 360,000 compounds, 0.37% hits; AID 651800; in the data active = inhibition above about 19%;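 note: recombinant mutant TCR 2C K166C tagged with TAMRA read by polarization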
HTRA1 inhibitor = HTRA1 (human) protease inhibition; Q92743; recombinant HTRA1, FP-rhodamine activity-based probe, fluorescence polarization; inhibition, % at 5.96 µM; 340,000 compounds, 0.5% hits; AID 504803; in the data active = inhibition above about 36%
SIAE primary = inhibitors of human sialic acid acetylesterase SIAE; SIAE FP-Rh probe binding, fluorescence polarization; 370,000 compounds, 0.69% hits; inhibition, % at 9.66 µM; AID 1053197; Q9HAT2;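 active = inhibition above a cutoff: mean of compounds within the control limits plus 3 SD of those, cut at about 17% in these data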
Target sequence (Q9HAT2 whole entry, looked up): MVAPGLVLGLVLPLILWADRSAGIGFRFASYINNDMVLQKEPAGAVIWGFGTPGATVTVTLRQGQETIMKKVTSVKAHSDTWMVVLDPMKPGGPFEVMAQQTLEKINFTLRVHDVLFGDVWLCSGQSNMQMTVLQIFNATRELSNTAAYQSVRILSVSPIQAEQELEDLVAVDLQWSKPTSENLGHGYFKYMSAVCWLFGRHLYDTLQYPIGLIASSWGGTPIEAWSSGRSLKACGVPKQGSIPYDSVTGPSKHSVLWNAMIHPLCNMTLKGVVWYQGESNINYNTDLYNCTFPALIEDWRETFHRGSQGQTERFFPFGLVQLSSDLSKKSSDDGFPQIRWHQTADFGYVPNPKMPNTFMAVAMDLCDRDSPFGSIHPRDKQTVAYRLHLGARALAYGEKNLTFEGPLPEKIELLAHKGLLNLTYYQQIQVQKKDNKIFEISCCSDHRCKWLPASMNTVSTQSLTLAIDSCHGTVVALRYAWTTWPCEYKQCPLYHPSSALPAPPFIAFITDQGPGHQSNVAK
ABHD4 inh = inhibitors of mouse ABHD4; Q8VD66; purified mABHD4, FP-Rh probe fluorescence polarization; inhibition, % at 8.92 µM; 370,000 compounds, 0.54% hits; AID 720543;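 active = inhibition exceeding the mean over every tested compound plus 3 SD, cut at about 30% in these data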
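Assay system: Wild-type mouse ABHD4 protein | Medium: HEPES pH 7.0 buffer, 150 mM NaCl, 0.01% Pluronic F-127 | Incubation: Enzyme–compound pre-incubation 45 min, then probe 60 min, both 25 °C | Technique: Fluorescence polarization with parallel and perpendicular emission, 525/598 nm | Evaluation: % inhibition of FP-Rh probe binding versus controls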
PRMT1 FP inh = blocks human protein arginine methyltransferase 1; Q99873; recombinant PRMT1, activity-based probe fluorescence polarization; inhibition, % at 2.79 µM; 370,000 compounds, 1.3% hits; AID 652257;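 active = inhibition above about 21% made by adding two undisclosed values, limit read from the data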
PRMT1 inh conf = PRMT1 (human) inhibition, FP confirmation; shares compounds with PRMT1 FP inh; 3,300 compounds, 42% hits; recombinant His-PRMT1, activity-based probe fluorescence polarization; inhibition, % at 2.79 µM; AID 687036;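 active = mean inhibition across replicates above the hit cutoff derived for the earlier primary screen, cut at about 22% in these data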
Large screens that a line does not name were inactive (follow-up assays come after a bar, where shown); ! = a repeat was not active.

COC(=O)COc1ccc(/C=C2\C(=O)NC(=S)N(c3ccc(C)cc3)C2=O)cc1OC	PRMT1 FP inh 31.6 | PRMT1 inh conf 27.0
C=CCN1C(=O)NC(=O)/C(=C/c2ccc(N(C)C)c(Br)c2)C1=O	none
CNC(=O)CSP(=S)(OC)OC	PRMT1 FP inh 32 | PRMT1 inh conf 29
O=C(NCC1=C(c2ccc3ccccc3c2)C[C@@H]2CC[C@H]1N2Cc1ccco1)c1ccc([N+](=O)[O-])cc1	none
COP(=S)(OC)SCN1C(=O)c2ccccc2C1=O	PRMT1 FP inh 59 | PRMT1 inh conf 76
CCOC(=O)C1SC2(C(F)(F)F)CC1(O)c1c(C)cc(C)nc1O2 (stereo not drawn)	PRMT1 FP inh 73 | PRMT1 inh conf 63
N#Cc1c(/N=C/C2C(=O)NC(=S)NC2=O)sc2c1CCCC2	PRMT1 FP inh 26 | PRMT1 inh conf inactive
Cc1cccc(N2C(=O)NC(=O)/C(=C\c3cc(C)n(-c4sc5c(c4C#N)CCCC5)c3C)C2=O)c1C	none
Cc1ccc(OP2(=O)Nc3cc(C)c(C)cc3S2)cc1 (stereo not drawn)	PRMT1 FP inh 67.5 | PRMT1 inh conf 60.2
Cc1ccc(/C=C2/C(=O)NC(=O)N(C)C2=O)cc1	none
c1ccc(Cc2cnc(N3CCNCC3)nc2)cc1	PRMT1 FP inh 45 (no result: HTRA1 inhibitor) | PRMT1 inh conf inactive
CCN(CC)c1ccc(N=Cc2c(O)n(-c3ccc(Cl)cc3)c(=O)[nH]c2=O)cc1	none
Cc1cc(N2CCNC[C@H]2C)ccc1N1CC[C@@H](O)C1	PRMT1 FP inh 51 (no result: HTRA1 inhibitor) | PRMT1 inh conf inactive
O=C(O)c1ccccc1-c1ccc(C=C2C(=O)N(c3ccccc3)C(=S)N(c3ccccc3)C2=O)o1	PRMT1 FP inh 39 | PRMT1 inh conf 59
CC(C)Oc1ccc(C2C(C#N)=C(N)Oc3c2c(=O)oc2ccccc32)cc1 (stereo not drawn)	none
CN(C)C(=S)SSC(=S)N(C)C	PRMT1 FP inh 87 | PRMT1 inh conf 102
S=P(NCCNP(=S)(N1CC1)N1CC1)(N1CC1)N1CC1	PRMT1 FP inh 58 | PRMT1 inh conf inactive
COC(=O)C1=C(C(=O)OC)C2OC1c1cc3ccccc3cc12	PRMT1 FP inh 64 | PRMT1 inh conf 46
COC(=O)C1=C(c2ccccc2OCc2ccccc2)C[C@@H]2CC[C@H]1N2C(=O)NCc1cccc(C(F)(F)F)c1	none
CCc1ccc(N2C(=O)NC(=O)/C(=C\C=C\c3ccco3)C2=O)cc1	PRMT1 FP inh 27.5 | PRMT1 inh conf inactive
COC(=O)C1=C(c2cccc(OCc3ccccc3)c2)C[C@@H]2CC[C@H]1N2C(=O)NCc1ccc2[nH]ccc2c1	none
O=P(C(Cl)Cl)(N1CCOCC1)N1CCOCC1	none
CC1C2Cc3ccc(O)cc3C1(C)CCN2CC1CC1 (stereo not drawn)	none (no result: HTRA1 inhibitor)
Cc1ccc(CN2CCSc3ccc(C(=O)N4CCC5(CC4)OCCO5)cc32)cc1	none
CN1C(=O)NC(=O)/C(=C/c2ccc(C(=O)O)cc2)C1=O	PRMT1 FP inh 31 | PRMT1 inh conf inactive
COC(=O)N(c1ccccc1)P1(=S)OCCO1	PRMT1 FP inh 29.7 | PRMT1 inh conf 43.7
c1cnc(N2CCNCC2)nc1	none
O=CC(Br)P(=O)(N1CCOCC1)N1CCOCC1 (stereo not drawn)	PRMT1 FP inh 26 (no result: HTRA1 inhibitor) | PRMT1 inh conf 31
O=[N+]([O-])c1cccc(CN2CCN(Cc3ccc(Br)cc3)CC2)c1	none
N#CSCC(=O)N1c2ccccc2CCc2ccccc21	PRMT1 FP inh 58 | PRMT1 inh conf 50
CCc1cc(=O)oc2c(C)c(OCC(=O)N3C[C@H]4C[C@@H](C3)c3cccc(=O)n3C4)ccc12	none
O=C1C2CC=CCC2C(=O)N1SC(Cl)(Cl)Cl (stereo not drawn)	PRMT1 FP inh 75 (no result: HTRA1 inhibitor) | PRMT1 inh conf 87
C=C1C(=O)OC2CC3(C)OC3C3OC3C3=CC(OC3=O)C12 (stereo not drawn)	PRMT1 FP inh 44.4 (no result: HTRA1 inhibitor) | PRMT1 inh conf 40.1
O=C(O)c1cc(S(=O)(=O)N2CC3CC(C2)c2cccc(=O)n2C3)ccc1F (stereo not drawn)	none (no result: HTRA1 inhibitor)
CCOc1cccc(=NC2CCCCC2)c2c(C)n(C)c(C)c12	PRMT1 FP inh 47 (no result: HTRA1 inhibitor) | PRMT1 inh conf inactive
CN1C(=O)NC(=O)/C(=C/c2ccc([N+](=O)[O-])s2)C1=O	PRMT1 FP inh 31 | PRMT1 inh conf 58
COC(=O)C1=C(c2ccccc2)C[C@@H]2CC[C@H]1N2C(=O)NC1CCCCC1	none
CC(C)CN1Cc2cc(-c3cccc(F)c3)ccc2-n2nncc2C1	none (no result: HTRA1 inhibitor)
CCCCn1nnnc1C(c1cccs1)N1CCC2(CC1)C(=O)NCN2c1ccccc1 (stereo not drawn)	none (no result: HTRA1 inhibitor)
Cc1cccc(NP2(=O)NCCCN2)c1	none
CC[C@@H]1C[C@H]2CC[C@H](O2)[C@H](C)C(=O)O[C@@H](C)C[C@@H]2CC[C@@H](O2)[C@@H](C)C(=O)O[C@H](C)C[C@H]2CC[C@H](O2)[C@H](C)C(=O)O[C@@H](C)C[C@@H]2CC[C@@H](O2)[C@@H](C)C(=O)O1	none (no result: HTRA1 inhibitor)
NS(=O)(=O)c1ccc(-c2ccc(C=C3C(=O)NC(=S)NC3=O)o2)cc1	PRMT1 FP inh 47 (no result: HTRA1 inhibitor) | PRMT1 inh conf 68
Clc1cccc(N2Cc3cc(-c4ccccc4)ccc3-n3nncc3C2)c1	none (no result: HTRA1 inhibitor)
C=CCNC(=O)c1c(N)n(Cc2ccco2)c2nc3ccccc3nc12	PRMT1 FP inh 25 | PRMT1 inh conf inactive
O=C(c1ccc2c(c1)OCO2)C1CCCN(Cc2ccc(F)c(F)c2)C1 (stereo not drawn)	none
O=[N+]([O-])c1ccc(N2CCOCC2)c2c1no[n+]2[O-]	PRMT1 FP inh 27 | PRMT1 inh conf inactive
Cc1cccc(N2CCc3c2nc2ccccc2c3N)c1	PRMT1 FP inh 33! | PRMT1 inh conf inactive
NS(=O)(=O)c1ccc(-c2ccc(C=C3C(=O)NC(=O)NC3=O)o2)cc1	none
NCCCCCC(=O)OC1N=C(c2ccccc2Cl)c2cc(Br)ccc2NC1=O (stereo not drawn)	none
O=C1CC23c4ccccc4N4C(=O)CC5OCC=C6CN1C2CC6C5C43 (stereo not drawn)	none
CC(=O)NCC1=C(c2ccc(S(C)(=O)=O)cc2)C[C@@H]2CC[C@H]1N2CCOc1ccccc1	none (no result: HTRA1 inhibitor)
COc1ccc(C(C)=O)cc1Cc1c(O)[nH]c(=S)[nH]c1=O	PRMT1 FP inh 28 | PRMT1 inh conf inactive
Nc1ccccc1C(=O)OCC(=O)N1CCc2ccccc21	none
CCc1ccc(/C=C(/C#N)C(N)=S)cc1	PRMT1 FP inh 30 | PRMT1 inh conf inactive
NC(=S)/N=C/c1c(O)[nH]c(=O)[nH]c1=O	PRMT1 FP inh 34.4 | PRMT1 inh conf inactive
Cc1cc2c(C(F)(F)F)cc(=O)oc2c2c1NCCC2	PRMT1 FP inh 38 | PRMT1 inh conf 58
COc1cc(OC)c(C=O)c(OC(=O)N(C)C)c1	none
O=C1NC(=O)N(Cc2ccc(F)cc2)C(=O)/C1=C\C=C\c1ccco1	none
N#C/C(=C\c1ccc(O)cc1)C(=O)O	none
O=C(OCC(=O)c1ccc([N+](=O)[O-])cc1)/C(=C/c1ccc(Cl)cc1)NC(=O)c1ccccc1	PRMT1 FP inh 46 | PRMT1 inh conf inactive
CC(=O)N1c2ccccc2C(c2ccccc2)=NCC1C(=O)NC1CCCCC1 (stereo not drawn)	none (no result: TCR-CD3 inh, HTRA1 inhibitor)
